Measurements taken from ChEMBL document CHEMBL1944515 (J Med Chem, 2012).
Calls of active or inactive are those of the source. No cut-off for these calls is given here.

Columns and labels:
[1] = tested on: HeLa; experiment: Cytotoxicity against human HeLa cells after 72 hrs by MTT assay; assay type: functional, cell-based
[2] = tested on: HL-60; experiment: Cytotoxicity against human HL60 cells after 72 hrs by MTT assay; assay type: functional, cell-based; settings: HL-60, 72 h
[3] = tested on: Jurkat; experiment: Cytotoxicity against human Jurkat cells after 72 hrs by MTT assay; assay type: functional, cell-based
Outline: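 8 × 10^3 cells/well were preincubated 18 h at 37 °C, 5% CO2, then given graded concentrations for 72 h, with final DMSO not above 0.25%. Viability was read by MTT. […] Mean ± SE from at least three experiments.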

[4] = tested on: MCF7; experiment: Cytotoxicity against human MCF7 cells after 72 hrs by MTT assay; assay type: functional, cell-based; settings: MCF7, 72 h
[5] = tested on: HT-29; experiment: Cytotoxicity against human HT-29 cells after 72 hrs by MTT assay; assay type: functional, cell-based; settings: HT-29, 72 h
[6] = tested on: LoVo; experiment: Cytotoxicity against human doxorubicin-resistant LoVo cells after 72 hrs by MTT assay; assay type: functional, cell-based
Outline: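 Cells seeded at 8 × 10^3 per well and left 18 h at 37 °C, 5% CO2, then given fresh medium with compound at a range of concentrations for 72 h; DMSO at most 0.25% final. Viability read by MTT relative to 0.25% DMSO-treated cells. […] LoVoDoxo kept in Ham's F12 with 0.1 μg/mL doxorubicin; A549-T12 kept in DMEM with 12 nM paclitaxel.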

[7] = tested on: CCRF-CEM; experiment: Resistance ratio of IC50 for human CEM/VBL100 cells to IC50 for human CEM cells; assay type: functional
[8] = tested on: A549; experiment: Resistance ratio of IC50 for human A549-T12 cells to IC50 for human A549 cells; assay type: functional
[9] = tested on: HeLa; experiment: Induction of cell cycle arrest in human HeLa cells assessed as increase in G2/M phase cells at 30 nM after 24 hrs by flow cytometry; assay type: functional, cell-based
Outline: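 5 × 10^5 exponentially growing HeLa cells were treated with 15–250 nM for 24 h, fixed in ice-cold 70% ethanol, then treated with lysis buffer containing RNase A and 0.1% Triton X-100. PI staining of DNA content, read by flow cytometry. Mean ± SEM of three independent experiments.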

[10] = tested on: HeLa; experiment: Induction of cell cycle arrest in human HeLa cells assessed as G2/M phase cells at 60 nM after 24 hrs by flow cytometry; assay type: functional
Outline: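 Exponentially growing HeLa cells (5 × 10^5) were treated 24 h at 15–250 nM. Cells were fixed in ice-cold 70% ethanol, lysed with RNase A/0.1% Triton X-100 buffer and stained with propidium iodide. DNA content was measured by flow cytometry to score G2/M fraction. Mean ± SEM of three independent experiments.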

[11] = tested on: HeLa; experiment: Induction of cell cycle arrest in human HeLa cells assessed as increase in cyclin B1 expression at 50 to 100 nM after 24 to 48 hrs by Western blot analysis; assay type: functional, cell-based
Outline: (§1)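 HeLa cells were treated for 24 or 48 h, washed in ice-cold PBS and lysed on ice for 30 min; lysates were spun at 15000g, 4 °C. 20 μg protein per lane on SDS-PAGE (7.5–15%), then PVDF. Blocked overnight at 4 °C, primary antibodies 2 h at room temperature, peroxidase secondary 60 min, ECL detection. Blots were reprobed for β-actin as loading control.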

[12] = tested on: HeLa; experiment: Induction of apoptosis in human HeLa cells assessed as early apoptotic cells at 100 nM after 48 hrs by FITC conjugated annexin-V/PI staining-based flow cytometry (reference value: 9.6%); assay type: functional
Outline: (§2)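 Flow cytometry of HeLa cells after 24 or 48 h exposure, double-stained with annexin-V-FITC and propidium iodide. Excitation at 488 nm, emission at 525 nm (FITC) and 585 nm (PI). Quadrants scored as live, early apoptotic, late apoptotic or necrotic cells.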

[13] = tested on: HeLa; experiment: Induction of apoptosis in human HeLa cells assessed as increase in annexin-V positive apoptotic cells after 24 to 48 hrs by FITC conjugated annexin-V/PI staining-based flow cytometry; assay type: functional, cell-based; outline: as §2
[14] = tested on: HeLa; experiment: Induction of mitochondrial depolarization in human HeLa cells assessed as JC1 aggregate level after 48 hrs by JC1-based fluorescent staining (reference value: 99.2%); assay type: functional
Outline: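 Mitochondrial membrane potential in HeLa cells after 24 or 48 h incubation, measured with the JC-1 dye by flow cytometry. Aggregates read as red (590 nm) and monomers as 530 nm; output is the percentage of depolarized cells. Mean ± SEM of three independent experiments.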

[15] = tested on: HeLa; experiment: Induction of ROS production in human HeLa cells at 50 to 100 nM after 24 to 48 hrs by HE staining-based flow cytometry; assay type: functional, cell-based
Outline: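 HeLa cells were exposed for 24 or 48 h, then stained with hydroethidine or H2-DCFDA for ROS and read by flow cytometry. DMSO ≤0.25%. Mean ± SEM of three independent experiments.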

[16] = tested on: HeLa; experiment: Induction of apoptosis in human HeLa cells assessed as PARP cleavage at 50 to 100 nM after 24 to 48 hrs by Western blot analysis; assay type: functional, cell-based; outline: as §1
[17] = tested on: HeLa; experiment: Induction of apoptosis in human HeLa cells assessed as decrease in XIAP protein expression at 50 to 100 nM after 24 to 48 hrs by Western blot analysis; assay type: functional, cell-based; outline: as §1
[18] = tested on: HeLa; experiment: Induction of apoptosis in human HeLa cells assessed as decrease in Bcl2 protein level at 50 to 100 nM after 48 hrs by Western blot analysis; assay type: functional, cell-based; outline: as §1
[19] = tested on: Mus musculus; experiment: Toxicity in BALB/c nude mouse assessed as change in body weight at 100 mg/kg, ip administered on days 0,2 and 4 measured after 1 week relative to control; assay type: organism-based; design: dose 100 mg/kg, route intraperitoneal; settings: in vivo, 168 h
Outline: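 HT-29 cells in log phase, resuspended in serum-free RPMI 1640 at 1 × 10^7 cells/mL, inoculated 0.2 mL subcutaneously in the back of nude mice. At ~300 mm3, 18 mice were randomized to vehicle or two treatment groups. Dosing: 100 mg/kg in DMSO, ip at 0.01 mL/g, on days 0, 2 and 4. Tumor volume by caliper as (LW2)/2 and body weight recorded; n = 6 per group, mean ± SEM.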

[20] = molecular target: T1, M-phase inducer phosphatase 3 (Homo sapiens) (UniProt P30307); experiment: Induction of cdc25c phosphorylation in human HeLa cells at 50 to 100 nM after 24 hrs by Western blot analysis
T1 sequence (whole entry): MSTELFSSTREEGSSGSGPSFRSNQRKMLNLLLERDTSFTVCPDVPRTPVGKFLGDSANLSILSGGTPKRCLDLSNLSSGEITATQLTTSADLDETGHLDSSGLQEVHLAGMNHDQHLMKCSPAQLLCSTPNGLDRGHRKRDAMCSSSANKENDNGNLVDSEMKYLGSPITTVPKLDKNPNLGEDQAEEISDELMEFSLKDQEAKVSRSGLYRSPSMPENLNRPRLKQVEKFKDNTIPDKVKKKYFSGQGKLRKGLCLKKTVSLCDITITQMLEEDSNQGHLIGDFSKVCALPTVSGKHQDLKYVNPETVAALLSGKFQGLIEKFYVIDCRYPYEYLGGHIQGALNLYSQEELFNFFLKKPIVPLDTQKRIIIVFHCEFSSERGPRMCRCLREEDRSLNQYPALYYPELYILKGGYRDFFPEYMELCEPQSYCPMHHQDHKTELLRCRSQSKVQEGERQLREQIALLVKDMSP

What does the source list for CCOc1ccc(-c2nnnn2-c2cc(OC)c(OC)c(OC)c2)cc1?
IC50 [1]: 1.9 nM; IC50 [2]: 1.3 nM; IC50 [3]: 0.16 nM; IC50 [4]: 2.3 nM; IC50 [5]: 2.8 nM; IC50 [6]: 0.7 nM; Ratio IC50 [7]: 0.2; Ratio IC50 [8]: 1; Activity [9]: Active; Activity [10]: >80%; Activity [11]: Active; Activity [12]: 34.4%; Activity [13]: Dose-dependent effect; Activity [14]: 0.09%; Activity [15]: Active; Activity [16]: Active; Activity [17]: Active; Activity [18]: Active; Activity [19]: Non-toxic; induction [20]: Active
